Source: ChEMBL document CHEMBL1914325, “Largazole and analogues with modified metal-binding motifs targeting histone deacetylases: synthesis and biological evaluation” (2011)
Calls of active or inactive are those of the source. No cut-off for these calls is given here.

Columns and labels:
[1] = molecular target: Histone deacetylase 1 (Homo sapiens) (UniProt Q13547); test: Inhibition of HDAC1 from human HeLa nuclear extract after 1 hr by fluorimetric assay
Procedure, shortened: (§1)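 Fluor de Lys fluorimetric deacetylase assay run per the kit protocol. Inhibitor, enzyme and substrate were incubated 1 h, then developer was added and incubated before reading. Recombinant HDAC1 or HDAC6 was tested at 1 µM inhibitor; HeLa nuclear extract served as the class 1/2 HDAC source. Analogue + substrate + developer was the signal control. Three experiments, each in triplicate; SD of triplicates.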

[2] = molecular target: Histone deacetylase 1 (Homo sapiens) (UniProt Q13547); test: Inhibition of HDAC1 in human HCT116 cells assessed as increase in histone H3 acetylation at 10 nM after 24 hrs by Western blot analysis; type: cell-based; details: HCT-116
Procedure, shortened: (§2)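 HCT116 cells treated 24 h with 10 nM, 100 nM or 1 µM compound, with DMSO as vehicle control. Acetylation of histone or α-tubulin was measured by Western blot of whole-cell lysates, detected with infrared dye-conjugated secondary antibodies and infrared scanning.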

[3] = molecular target: T1, Protein deacetylase HDAC6 (Homo sapiens) (UniProt Q9UBN7); test: Inhibition of HDAC6 in human HCT116 cells assessed as increase in alpha tubulin acetylation at 0.01 to 1 uM after 24 hrs by Western blot analysis; type: cell-based; details: HCT-116; procedure, shortened: as §2
T1 sequence (whole entry): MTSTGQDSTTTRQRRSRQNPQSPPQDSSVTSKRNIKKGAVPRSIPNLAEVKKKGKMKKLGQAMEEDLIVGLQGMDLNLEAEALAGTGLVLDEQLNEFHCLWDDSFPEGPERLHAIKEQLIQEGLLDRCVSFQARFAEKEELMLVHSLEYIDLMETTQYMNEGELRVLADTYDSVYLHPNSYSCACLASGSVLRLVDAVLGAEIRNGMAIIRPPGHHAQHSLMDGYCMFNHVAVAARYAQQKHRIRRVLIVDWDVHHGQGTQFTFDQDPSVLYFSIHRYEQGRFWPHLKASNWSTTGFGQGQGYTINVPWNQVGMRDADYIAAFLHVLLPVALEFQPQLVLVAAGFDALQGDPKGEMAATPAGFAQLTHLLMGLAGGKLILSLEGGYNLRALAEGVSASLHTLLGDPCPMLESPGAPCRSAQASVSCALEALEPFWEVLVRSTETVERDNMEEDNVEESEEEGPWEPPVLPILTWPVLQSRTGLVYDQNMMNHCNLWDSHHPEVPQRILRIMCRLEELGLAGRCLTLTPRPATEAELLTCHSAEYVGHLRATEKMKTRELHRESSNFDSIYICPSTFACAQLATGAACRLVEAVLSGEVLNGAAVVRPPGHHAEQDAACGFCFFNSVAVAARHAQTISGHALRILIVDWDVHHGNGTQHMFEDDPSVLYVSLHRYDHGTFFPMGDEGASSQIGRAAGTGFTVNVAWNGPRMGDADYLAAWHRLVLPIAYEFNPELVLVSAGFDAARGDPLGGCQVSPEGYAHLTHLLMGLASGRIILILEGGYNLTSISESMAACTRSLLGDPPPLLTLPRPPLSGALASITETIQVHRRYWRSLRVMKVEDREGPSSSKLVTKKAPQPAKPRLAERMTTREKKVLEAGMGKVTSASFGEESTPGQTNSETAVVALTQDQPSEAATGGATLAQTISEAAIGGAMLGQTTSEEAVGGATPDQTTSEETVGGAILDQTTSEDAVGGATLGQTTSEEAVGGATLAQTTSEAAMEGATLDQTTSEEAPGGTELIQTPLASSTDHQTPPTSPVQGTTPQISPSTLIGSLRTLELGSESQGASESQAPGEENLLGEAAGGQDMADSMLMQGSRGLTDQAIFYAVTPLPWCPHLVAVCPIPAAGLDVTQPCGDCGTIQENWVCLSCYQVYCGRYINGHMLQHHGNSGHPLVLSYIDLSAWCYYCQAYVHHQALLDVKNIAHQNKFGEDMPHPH

HCT-116 [4] = test: Growth inhibition of human HCT116 cells at 5 uM after 96 hrs by MTS assay; type: functional, cell-based
Procedure, shortened: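 HCT116 cells seeded at 3 × 10^4 cells/well in quadruplicate and left to attach overnight. Medium was replaced with fresh medium containing compound at 10 nM, 100 nM, 1 µM or 5 µM, then incubated 96 h at 37 °C in 5% CO2. MTS reagent was added for 1.5 h at 37 °C and absorbance read at 490 nm.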

[5] = molecular target: Histone deacetylase 1 (Homo sapiens) (UniProt Q13547); test: Inhibition of HDAC1 in human HCT116 cells assessed as increase in histone H3 acetylation at 1 uM after 24 hrs by Western blot analysis; type: cell-based; details: HCT-116; procedure, shortened: as §2
[6] = molecular target: Histone deacetylase 1 (Homo sapiens) (UniProt Q13547); test: Inhibition of recombinant HDAC1 at 1 uM after 1 hr by fluorimetric assay; procedure, shortened: as §1
[7] = molecular target: T1, Protein deacetylase HDAC6 (Homo sapiens); test: Inhibition of recombinant HDAC6 at 1 uM after 1 hr by fluorimetric assay; procedure, shortened: as §1
[8] = molecular target: T1, Protein deacetylase HDAC6 (Homo sapiens); test: Inhibition of recombinant human HDAC6 after 1 hr by fluorimetric assay
HCT-116 [9] = test: Growth inhibition of human HCT116 cells after 96 hrs by MTS assay; type: functional; details: HCT-116, 96 h
Procedure, shortened: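 HCT116 cells seeded at 3 × 10^4 cells/well in quadruplicate and allowed to attach overnight. Medium then replaced with fresh medium containing compound (10 nM, 100 nM, 1 µM, 5 µM). Cells incubated 96 h at 37 °C, 5% CO2. MTS reagent (CellTiter 96 One Solution) added for 1.5 h at 37 °C, then absorbance read at 490 nm. GI50 estimated from the growth curves.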

[10] = molecular target: Histone deacetylase 1 (Homo sapiens) (UniProt Q13547); details: HCT-116, 100 nM

Chain of Histone deacetylase 1 (Homo sapiens) (Q13547 whole entry): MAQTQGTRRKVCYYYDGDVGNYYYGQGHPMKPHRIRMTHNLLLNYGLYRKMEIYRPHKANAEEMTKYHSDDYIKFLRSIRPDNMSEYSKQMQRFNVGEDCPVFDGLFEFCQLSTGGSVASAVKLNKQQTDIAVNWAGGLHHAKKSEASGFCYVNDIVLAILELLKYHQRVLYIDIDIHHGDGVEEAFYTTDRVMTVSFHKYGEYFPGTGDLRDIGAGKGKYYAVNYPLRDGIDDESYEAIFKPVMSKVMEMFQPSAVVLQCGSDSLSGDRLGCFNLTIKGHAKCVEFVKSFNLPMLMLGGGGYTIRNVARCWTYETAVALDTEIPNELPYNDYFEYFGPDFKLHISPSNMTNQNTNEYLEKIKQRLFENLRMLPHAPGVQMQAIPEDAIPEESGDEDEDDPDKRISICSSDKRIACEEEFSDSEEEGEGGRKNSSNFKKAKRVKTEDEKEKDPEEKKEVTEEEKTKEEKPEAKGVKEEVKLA

| inhibition [1] | inhibition [2] | inhibition [3] | inhibition [5] | inhibition [6] | inhibition [7] [%] | inhibition [8] | Structure (SMILES) | growth inhibition (GI) (HCT-116 [4]) | GI50 (HCT-116 [9]) [nM] | inhibition [10] |
| --- | --- | --- | --- | --- | --- | --- | --- | --- | --- | --- |
| Active | inactive | inactive | Active | 80% | 50 | Active | CC(C)[C@@H]1NC(=O)[C@]2(C)CSC(=N2)c2csc(n2)CNC(=O)C[C@@H](/C=C/CCSCc2cccs2)OC1=O | Active | – | – |
| Active | inactive | inactive | – | 30% | 50 | Active | CC(C)[C@@H]1NC(=O)[C@]2(C)CSC(=N2)c2csc(n2)CNC(=O)C[C@@H](/C=C/CCSCc2ccccc2O)OC1=O | Active | – | – |
| Active | inactive | inactive | Active | 80% | 50 | Active | CC(C)[C@@H]1NC(=O)[C@]2(C)CSC(=N2)c2csc(n2)CNC(=O)C[C@@H](/C=C/CCSCc2ccccn2)OC1=O | – | 1000 | – |

| Structure (SMILES) | inhibition [1] | inhibition [2] | inhibition [3] | inhibition [5] | inhibition [6] | inhibition [7] [%] | inhibition [8] | growth inhibition (GI) (HCT-116 [4]) | GI50 (HCT-116 [9]) [nM] | inhibition [10] |
| --- | --- | --- | --- | --- | --- | --- | --- | --- | --- | --- |
| CCCCCCCC(=O)SCC/C=C/[C@@H]1CC(=O)NCc2nc(cs2)C2=N[C@@](C)(CS2)C(=O)N[C@@H](C(C)C)C(=O)O1 [LARGAZOLE] | Active | inactive | inactive | – | Active | 50 | Active | – | 10 | Active |
